Source: PubChem
KCNQ1 act: potentiators or activators of KCNQ1 channel, primary screen, cell-based, thallium flux, high-throughput; 310,000 compounds, 0.35% hits; Potassium voltage-gated channel subfamily KQT member 1 (Homo sapiens), P51787; B-score at 10 µM; CHO-K1 KCNQ1, thallium flux FluxOR fluorescence; hits give high values;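 active means fluorescence ratio B-score, a plate-corrected score, at least three library SD, with initial intensity B-score within 5 SD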
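System: Stable KCNQ1 CHO-K1 line | Incubation: 90 min dye loading and 20 min compound exposure, both at room temperature | Measure: Ratio B score | Medium: Assay buffer for compound exposure, DMSO matched across wells | Compound dosing: Single-concentration screen | Probe or stimulus: K+/Tl+ depolarizing stimulus | Measured by: Kinetic FluxOR fluorescence, 10 s baseline plus 110 s post-stimulus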
hERG protect: hERG rescue from dofetilide block, primary screen, cell-based, CHO-hERG, FluxOR thallium flux, dofetilide IC70 | activation (rescue from dofetilide block), less the hit threshold, % at 10 µM | dofetilide IC70 present | 310,000 compounds, 0.51% hits | Voltage-gated inwardly rectifying potassium channel KCNH2 (Homo sapiens), Q12809 | AID 1511, 2009;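 active means activation above the mean of controls blocked by dofetilide plus 5 SD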;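 further: thallium influx through hERG after potassium depolarization seen as dye fluorescence rise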
Target sequence (Q12809 whole entry, looked up): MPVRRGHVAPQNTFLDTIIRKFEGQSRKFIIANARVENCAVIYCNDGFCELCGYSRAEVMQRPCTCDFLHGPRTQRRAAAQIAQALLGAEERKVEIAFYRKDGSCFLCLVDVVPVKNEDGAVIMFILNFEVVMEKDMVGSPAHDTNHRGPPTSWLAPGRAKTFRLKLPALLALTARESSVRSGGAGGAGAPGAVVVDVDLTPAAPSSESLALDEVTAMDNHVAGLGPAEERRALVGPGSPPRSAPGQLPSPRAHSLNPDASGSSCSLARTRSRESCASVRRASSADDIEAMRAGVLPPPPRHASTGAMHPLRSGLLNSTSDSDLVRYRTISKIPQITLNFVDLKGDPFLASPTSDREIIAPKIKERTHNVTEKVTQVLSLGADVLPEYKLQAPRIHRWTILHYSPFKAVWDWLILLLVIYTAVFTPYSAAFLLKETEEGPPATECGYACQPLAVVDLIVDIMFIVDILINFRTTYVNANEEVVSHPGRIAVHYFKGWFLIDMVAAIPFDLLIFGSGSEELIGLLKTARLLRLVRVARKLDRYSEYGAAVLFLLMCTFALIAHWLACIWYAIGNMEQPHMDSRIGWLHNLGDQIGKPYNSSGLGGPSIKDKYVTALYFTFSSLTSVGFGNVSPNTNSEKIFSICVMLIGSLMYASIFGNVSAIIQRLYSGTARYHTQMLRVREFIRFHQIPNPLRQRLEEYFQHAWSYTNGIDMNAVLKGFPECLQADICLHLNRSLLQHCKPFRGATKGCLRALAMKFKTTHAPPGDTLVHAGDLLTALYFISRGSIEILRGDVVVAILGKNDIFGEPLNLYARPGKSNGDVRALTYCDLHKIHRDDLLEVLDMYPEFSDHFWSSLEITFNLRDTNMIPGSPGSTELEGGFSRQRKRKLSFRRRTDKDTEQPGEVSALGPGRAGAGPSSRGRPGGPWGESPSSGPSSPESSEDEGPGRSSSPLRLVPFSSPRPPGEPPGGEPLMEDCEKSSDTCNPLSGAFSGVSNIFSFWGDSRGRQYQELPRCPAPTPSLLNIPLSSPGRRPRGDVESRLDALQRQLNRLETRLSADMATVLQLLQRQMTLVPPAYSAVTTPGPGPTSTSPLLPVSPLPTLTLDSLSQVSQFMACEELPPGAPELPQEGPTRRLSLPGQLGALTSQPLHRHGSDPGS
Kir21 block: inhibitors of mouse Kir2.1 inward-rectifier potassium channel | B-score at 10 µM | Inward rectifier potassium channel 2 (Mus musculus), P35561 | 310,000 compounds, 0.85% hits | AID 1672, 2009 | HEK293-Kir2.1, FluxOR thallium flux fluorescence; hits give low values;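 active means fluorescence ratio B-score at or below minus 3 SD of library scores, with starting-brightness B-score within 2 SD, cut at about -4.2 in these data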;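 further: channel flux triggered by added potassium and thallium sulfate stimulus; B-score of peak minus minimum fluorescence over baseline after thallium stimulus; more negative B-score means stronger Kir2.1 block with less thallium influx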
KCNQ1 inh: inhibitors of human KCNQ1 channel, primary screen, cell-based, thallium flux, high-throughput | Potassium voltage-gated channel subfamily KQT member 1 (Homo sapiens), P51787 | CHO-K1 KCNQ1, FluxOR thallium flux fluorescence; hits give high values | B-score at 10 µM | 310,000 compounds, 1.3% hits | AID 2642, 2010;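 active means compounds whose thallium flux B-score, printed positive for inhibition, exceeds three library SD while starting fluorescence stays within three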;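 further: channel opened by potassium depolarization with thallium stimulus after 20 min compound exposure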
KCNK9 block: KCNK9 potassium channel inhibitors, primary screen, HEK293 cells, thallium flux. Potassium channel subfamily K member 9 (Homo sapiens), Q9NPC2. FluxOR thallium flux fluorescence; hits give low values. B-score at 10 µM. 310,000 compounds, 1.2% hits. AID 488922, 2010;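 active means ratio B-score over 3 SD below the library mean, with starting fluorescence within 5 SD of its mean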;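 further: negative B-score means less thallium flux so channel inhibition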
KCNK3 block: human KCNK3 channel inhibitors, primary screen, CHO cells, FluxOR thallium flux, B-score; Potassium channel subfamily K member 3 (Homo sapiens), O14649; 340,000 compounds, 0.84% hits; B-score at 10 µM; FluxOR fluorescence; hits give low values;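 active means B-score under library mean minus 4 SD, starting fluorescence ratio at most library mean plus 5 SD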;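 further: more negative B-score means stronger inhibition of thallium flux through KCNK3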
An asterisk follows results filed as active; i = inactive; nt = no result shown; ! = a repeat was not active. Hits are enriched below; roughly 3.7% of the tested compounds scored in any of these assays.

SMILES	KCNQ1 act	hERG protect	Kir21 block	KCNQ1 inh	KCNK9 block	KCNK3 block
CCCc1nn2c(=O)c(C(c3cccc(Cl)c3)c3c(O)nc4sc(CCC)nn4c3=O)c(O)nc2s1	i	6.1*	2	i	i	i
CCCCCCC1(C)NC(=S)N(c2ccccc2)N1 (stereo not drawn)	i	-3	-0.9	i	i	i
COc1cccc2sc(Nc3nnc(-c4cccs4)o3)nc12	19*	34*	1.9	i	i	i
COC(=O)C1=C(C)N(Cc2ccccc2)C(=NCC2CC2)N[C@H]1c1ccccc1	nt	nt	nt	nt	nt	i
Cc1ccc(C23CC4CC(CC(CN)(C4)C2)C3)cc1	i	-9	-5.9*	i	i	i
O=C(Cc1nc2ccccc2[nH]1)c1cccc([N+](=O)[O-])c1	i	-16	0.47	8*	i	i
CCn1c(=O)c(C(=O)Nc2ccsc2C(=O)OC)c(O)c2ccccc21	i	-10	0.33	i	i	nt
Cc1ccc(C)n1-c1ccc(C(=O)N2CCC(C(N)=O)CC2)cc1	i	7.2*	-0.03	i	i	i
CC1(c2ccc3ccccc3c2)NC(=O)N(CC(=O)Nc2ncccc2O)C1=O (stereo not drawn)	nt	nt	nt	nt	nt	i
Cc1nnc(NC(=O)C2CCCN(S(=O)(=O)c3ccccc3C(F)(F)F)C2)s1 (stereo not drawn)	i	15*	2	i	i	i
CC(=O)c1cc2ccc(O)cc2oc1=O	i	-19	-3.1	7*	i	i
COc1ccc(Nc2ccnc(Nc3ccc(OC)cc3)n2)cc1	i	-13	-6.5*	i	i	i
CCCCCC(=O)Nc1cc(S(=O)(=O)N2CCOCC2)ccc1N1CCN(C)CC1	i	-12	3	i	i	i
COc1ccc(C(=O)N/C(=C/c2cccnc2)C(=O)Nc2cccc(C(C)=O)c2)cc1OC	i	-11	0	i	i	i
CCOCC(O)CNc1ccccc1 (stereo not drawn)	i	5.4*	-0.97	i	i	i
O=C(CCc1ccccc1)NC1(Cc2ccccc2)CCN(CCCc2ccccc2)C1=O (stereo not drawn)	nt	nt	nt	nt	nt	i
CC1(C)CC=CC(COC(=O)c2ccccc2C(=O)O)C1 (stereo not drawn)	nt	nt	nt	nt	nt	i
CCN(CC)c1ccc(/C=C(/C#N)c2nc3ccc(C)cc3[nH]2)c(OC(C)C)c1	i	-38	-1.7	9*	i	i
CSc1nnc(N2C(=O)C(O)=C(C(=O)c3ccco3)C2c2ccc(F)cc2)s1 (stereo not drawn)	i	-13	-2.7	10*	i	i
COc1cccc(NC(=O)COC(=O)Cn2c(C)csc2=O)c1	nt	nt	nt	nt	nt	i
COC(=O)c1sccc1NC(=S)NCc1ccc(Cl)cc1	i	14*	0.09	i	i	i
CO/N=C(/CS(=O)Cc1ccccc1Cl)c1ccc(Cl)cc1Cl (stereo not drawn)	i	-1	-5*	i	i	i
Cc1cc(C)nc(Sc2c(C)n[nH]c2C)n1	i	5.1*	-1.7	i	i	i
CN(Cc1ccc(F)cc1)C(=O)c1cccc(S(=O)(=O)N2CCN(c3ccc(F)cc3)CC2)c1	i	-12	-0.01	i	i	i
Cc1nc2c3cc(F)ccc3n(Cc3ccccc3F)c2s1	i	-6	0.2	i	-8*	i
SMILES	KCNQ1 act	hERG protect	Kir21 block	KCNQ1 inh	KCNK9 block	KCNK3 block
C[C@@H]1CN([C@@H](C)CO)C(=O)c2cc(NC(=O)C3CC3)ccc2O[C@@H]1CN(C)Cc1ccc(Cl)c(Cl)c1	nt	nt	nt	nt	nt	i
Clc1ncnc2scc(-c3ccccc3)c12	i	-9	1.4	i	i	i
CC(=O)/C(=C/N(C)C)C(=O)Nc1ccc(Cl)cc1Cl	i	-7	-0.06	10*	i	i
Cc1ccc(OCC(O)Cn2c(=N)n(CCN3CCCCC3)c3ccccc32)cc1 (stereo not drawn)	i	-19	-4.3*	i	i	i
COc1cc2c(cc1OC)C1=CC(=O)C(=O)N1C(C)(C)C2	i	-11	-0.77	12*	i	i
COc1ccc(CCn2c(S)nc3ccccc3c2=O)cc1	8*	4	0.06	i	i	i
COc1ccc(-n2nnnc2CNC(=O)C2CC(=O)N(c3ccc(Cl)cc3)C2)cc1 (stereo not drawn)	i	-5	0.79	i	i	i
Nc1c(-c2ccccc2)cnn1-c1cccc(Cl)c1	i	-12	0.28	i	-7*	i
COc1ccc(CSCC(=O)NCCC(C)C)cc1	i	1	-1.8	i	i	i
Cc1ccccc1OCc1nc2ccccc2c(=O)n1/N=C/c1ccco1	i	-5	-0.07	i	-6.9*	i
CC(C)(C)c1ccc(OCC(O)CN2CCc3ccccc3C2)cc1 (stereo not drawn)	i	-18	-0.28	i	i	i
O=C1C(Cc2ccccc2)Nc2ncnc(N3CCN(c4ccccc4)CC3)c2N1Cc1ccc(Br)cc1 (stereo not drawn)	nt	nt	nt	nt	nt	i
COC(=O)C(C(=O)OC)C(CC(=O)c1ccc(Br)cc1)c1ccccc1 (stereo not drawn)	nt	nt	nt	nt	nt	i
NC(=O)C1Cc2ccccc2CN1S(=O)(=O)c1ccc(Cl)s1 (stereo not drawn)	i	-9	-2.7	i	i	i
CCC(=O)c1ccc(OCC(O)CN(CCc2ccccc2)Cc2ccccc2)cc1 (stereo not drawn)	i	-21	-1.8	7*	i	i
COc1cccc(-c2c(C#N)c(N)nc3c2c(C)nn3-c2ccccc2)c1O	i	-7	-0.71	i	i	i
COc1cc(NC(=O)c2ccc(C(=O)c3ccccc3)cc2)cc(OC)c1OC	i	-5	0.94	i	i	i
CCCc1nnc(NC(=O)CN2CCOCC2)s1	i	12*	-0.55	i	i	i
O=C(COc1ccc2c3c(c(=O)oc2c1)CCCC3)N1C[C@H]2C[C@@H](C1)c1cccc(=O)n1C2	i	-4	0.03	i	i	i
CCCCN(C(=O)NCCCCCCNC(=O)N(CCCC)C1CCS(=O)(=O)C1)C1CCS(=O)(=O)C1 (stereo not drawn)	i	-10	-0.55	i	i	i
CC1CCCC(C)N1CCCNC(=O)Cn1c(=O)c2cccn2c2cccnc21 (stereo not drawn)	i	-2	-0.42	i	i	i
